Laboratory results from ChEMBL document CHEMBL5046221, “Identification of Pyrimidine-Based Lead Compounds for Understudied Kinases Implicated in Driving Neurodegeneration” (J Med Chem, 2022).

Legend:
[1] = Inhibition of human TTBK1 (1 to 479 residues) using Casein as substrate measured after 40 mins in presence of [gamma33P]ATP by scintillation counting method
Method in brief: (§1)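 Eurofins radiometric kinase assay run at ATP equal to Km for each kinase. 9-point dose–response in duplicate gives the IC50.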

[2] = molecular target: High affinity nerve growth factor receptor (Homo sapiens, UniProt P04629); assay: Inhibition of human TrkA (440 to end residues) using KKKSPGEYVNIEFG as substrate measured after 40 mins in presence of [gamma33P]ATP by scintillation counting method; method in brief: as §1
High affinity nerve growth factor receptor, sequence (P04629 whole entry, the tested form may be a part): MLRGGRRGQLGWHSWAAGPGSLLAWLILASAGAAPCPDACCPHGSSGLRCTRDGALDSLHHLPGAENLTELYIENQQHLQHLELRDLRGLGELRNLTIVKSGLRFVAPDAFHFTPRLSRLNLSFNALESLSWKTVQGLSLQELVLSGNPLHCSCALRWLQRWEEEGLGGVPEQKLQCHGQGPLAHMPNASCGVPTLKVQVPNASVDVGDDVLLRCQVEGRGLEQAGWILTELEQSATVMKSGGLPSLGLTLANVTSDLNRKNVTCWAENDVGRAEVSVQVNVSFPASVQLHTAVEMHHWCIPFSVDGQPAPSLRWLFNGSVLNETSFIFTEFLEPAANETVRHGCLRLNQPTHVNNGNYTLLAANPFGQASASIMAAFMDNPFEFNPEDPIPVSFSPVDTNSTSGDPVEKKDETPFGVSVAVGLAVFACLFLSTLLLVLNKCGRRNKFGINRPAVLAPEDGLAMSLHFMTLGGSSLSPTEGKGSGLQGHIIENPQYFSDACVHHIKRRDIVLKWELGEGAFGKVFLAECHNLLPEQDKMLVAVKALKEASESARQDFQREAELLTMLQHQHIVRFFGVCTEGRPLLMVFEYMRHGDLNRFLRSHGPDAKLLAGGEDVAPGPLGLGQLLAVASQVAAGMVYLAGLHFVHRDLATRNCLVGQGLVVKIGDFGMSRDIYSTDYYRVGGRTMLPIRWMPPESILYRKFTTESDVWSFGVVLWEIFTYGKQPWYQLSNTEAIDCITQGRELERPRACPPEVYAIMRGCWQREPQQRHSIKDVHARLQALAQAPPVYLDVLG

[3] = molecular target: T1, MAP/microtubule affinity-regulating kinase 4 (Homo sapiens, UniProt Q96L34); assay: Displacement of tracer K5 from NLuc fused MARK4 (unknown origin) expressed in HEK293 cells by NanoBRET assay; format: cell-based
T1 sequence (Q96L34 whole entry): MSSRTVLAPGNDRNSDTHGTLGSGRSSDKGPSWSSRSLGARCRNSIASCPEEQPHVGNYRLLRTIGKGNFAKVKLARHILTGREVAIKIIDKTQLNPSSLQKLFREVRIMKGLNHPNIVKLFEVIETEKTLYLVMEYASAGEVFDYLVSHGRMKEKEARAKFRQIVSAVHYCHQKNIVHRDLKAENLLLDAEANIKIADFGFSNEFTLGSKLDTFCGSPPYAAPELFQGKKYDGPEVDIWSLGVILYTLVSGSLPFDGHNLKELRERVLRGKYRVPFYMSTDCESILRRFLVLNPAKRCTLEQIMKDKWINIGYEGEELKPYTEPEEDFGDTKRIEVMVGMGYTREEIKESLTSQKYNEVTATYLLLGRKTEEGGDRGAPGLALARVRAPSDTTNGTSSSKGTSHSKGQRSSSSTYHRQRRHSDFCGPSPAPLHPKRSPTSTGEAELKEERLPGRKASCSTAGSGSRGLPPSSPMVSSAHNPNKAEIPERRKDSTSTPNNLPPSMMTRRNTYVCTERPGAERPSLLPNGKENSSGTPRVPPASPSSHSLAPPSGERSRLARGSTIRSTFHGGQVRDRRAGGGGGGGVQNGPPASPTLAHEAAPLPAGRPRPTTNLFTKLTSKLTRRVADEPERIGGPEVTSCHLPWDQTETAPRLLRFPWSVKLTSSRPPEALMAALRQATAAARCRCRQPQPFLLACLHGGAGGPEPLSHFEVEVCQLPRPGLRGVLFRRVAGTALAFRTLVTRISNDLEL

[4] = molecular target: Tyrosine-protein kinase JAK2 (Homo sapiens) (UniProt O60674); assay: Inhibition of recombinant human JAK2 (808 to end residues) using KTFCGTPEYLAPEVRREPRILSEEEQEMFRDFDYIADWC as substrate at 1 uM incubated for 40 mins in presence of [gamma-33P-ATP] by radiometric scintillation assay relative to control
Tyrosine-protein kinase JAK2 (Homo sapiens), sequence (O60674 whole entry): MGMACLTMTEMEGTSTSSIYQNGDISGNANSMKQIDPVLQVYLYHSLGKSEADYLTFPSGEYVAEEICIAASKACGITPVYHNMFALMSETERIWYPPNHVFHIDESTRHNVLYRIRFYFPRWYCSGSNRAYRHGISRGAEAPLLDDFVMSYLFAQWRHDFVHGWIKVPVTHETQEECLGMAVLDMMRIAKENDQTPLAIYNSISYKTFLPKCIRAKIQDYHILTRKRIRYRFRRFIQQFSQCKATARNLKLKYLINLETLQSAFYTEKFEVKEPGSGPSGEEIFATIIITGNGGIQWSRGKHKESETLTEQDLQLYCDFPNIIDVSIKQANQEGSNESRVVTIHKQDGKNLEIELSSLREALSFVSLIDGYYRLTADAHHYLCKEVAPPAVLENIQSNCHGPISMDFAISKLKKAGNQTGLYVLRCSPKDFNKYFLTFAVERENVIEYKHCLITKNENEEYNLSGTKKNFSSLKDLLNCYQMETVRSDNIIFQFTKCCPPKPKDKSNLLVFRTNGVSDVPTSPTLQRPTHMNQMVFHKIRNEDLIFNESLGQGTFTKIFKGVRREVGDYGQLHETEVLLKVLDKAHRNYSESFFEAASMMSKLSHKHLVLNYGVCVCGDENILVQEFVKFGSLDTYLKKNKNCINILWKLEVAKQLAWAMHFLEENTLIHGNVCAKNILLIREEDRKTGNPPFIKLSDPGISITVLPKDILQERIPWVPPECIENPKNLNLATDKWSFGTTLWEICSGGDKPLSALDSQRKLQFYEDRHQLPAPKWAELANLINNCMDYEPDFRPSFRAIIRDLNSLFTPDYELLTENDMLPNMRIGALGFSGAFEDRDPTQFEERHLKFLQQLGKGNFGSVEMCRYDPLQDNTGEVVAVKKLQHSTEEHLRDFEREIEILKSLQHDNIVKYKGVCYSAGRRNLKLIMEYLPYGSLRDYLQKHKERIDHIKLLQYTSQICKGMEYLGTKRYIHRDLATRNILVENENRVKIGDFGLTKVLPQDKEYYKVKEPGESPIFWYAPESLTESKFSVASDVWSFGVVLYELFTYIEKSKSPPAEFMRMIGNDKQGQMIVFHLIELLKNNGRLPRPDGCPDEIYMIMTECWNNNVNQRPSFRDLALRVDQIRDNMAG
Method in brief: (§2)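 Eurofins radiometric kinase assay with ATP at Km for each kinase. Compound was tested at a single 1 μM concentration in duplicate, and the result is reported as percent of control.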

[5] = molecular target: Serine/threonine-protein kinase PRP4 homolog (Homo sapiens, UniProt Q13523); assay: Inhibition of recombinant human PRP4 (663 to end residues) using casein as substrate incubated for 120 mins in presence of [gamma-33P-ATP] by radiometric scintillation assay
Serine/threonine-protein kinase PRP4 homolog, sequence (Q13523 whole entry): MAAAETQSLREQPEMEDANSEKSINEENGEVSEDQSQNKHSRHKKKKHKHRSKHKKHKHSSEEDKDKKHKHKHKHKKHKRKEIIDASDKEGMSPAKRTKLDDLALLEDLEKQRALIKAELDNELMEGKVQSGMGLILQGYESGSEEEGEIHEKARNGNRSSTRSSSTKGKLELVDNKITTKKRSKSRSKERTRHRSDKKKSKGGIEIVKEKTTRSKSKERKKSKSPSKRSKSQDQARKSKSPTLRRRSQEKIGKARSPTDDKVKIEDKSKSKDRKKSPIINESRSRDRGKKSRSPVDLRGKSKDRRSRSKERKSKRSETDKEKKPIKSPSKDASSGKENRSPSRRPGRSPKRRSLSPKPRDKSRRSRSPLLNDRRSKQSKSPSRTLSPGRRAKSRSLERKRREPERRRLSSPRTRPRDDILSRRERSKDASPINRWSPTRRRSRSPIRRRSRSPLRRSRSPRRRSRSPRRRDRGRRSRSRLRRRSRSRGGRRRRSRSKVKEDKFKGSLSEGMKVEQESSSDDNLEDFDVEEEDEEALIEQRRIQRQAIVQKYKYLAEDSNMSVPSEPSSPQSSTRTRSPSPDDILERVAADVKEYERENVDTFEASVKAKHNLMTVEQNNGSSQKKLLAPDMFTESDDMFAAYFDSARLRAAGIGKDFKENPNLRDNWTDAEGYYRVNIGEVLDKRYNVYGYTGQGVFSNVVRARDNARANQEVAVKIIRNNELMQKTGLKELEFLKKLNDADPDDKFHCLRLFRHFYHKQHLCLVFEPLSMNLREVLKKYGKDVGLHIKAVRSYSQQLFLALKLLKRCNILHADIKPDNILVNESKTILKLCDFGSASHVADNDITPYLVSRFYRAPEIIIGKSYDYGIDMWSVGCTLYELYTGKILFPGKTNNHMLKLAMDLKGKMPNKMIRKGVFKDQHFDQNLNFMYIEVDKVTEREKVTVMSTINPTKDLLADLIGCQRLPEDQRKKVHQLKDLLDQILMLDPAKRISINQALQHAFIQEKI
Method in brief: (§3)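 Eurofins radiometric enzymatic assay with ATP at Km for each kinase. IC50 was derived from a 9-point dose–response curve run in duplicate.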

[6] = molecular target: Casein kinase II subunit alpha (Homo sapiens, UniProt P68400); assay: Inhibition of full length recombinant human CSNK2A1 using RRRDDDSDDD as substrate incubated for 40 mins in presence of [gamma-33P-ATP] by radiometric scintillation assay; method in brief: as §3
Casein kinase II subunit alpha, sequence (P68400 whole entry): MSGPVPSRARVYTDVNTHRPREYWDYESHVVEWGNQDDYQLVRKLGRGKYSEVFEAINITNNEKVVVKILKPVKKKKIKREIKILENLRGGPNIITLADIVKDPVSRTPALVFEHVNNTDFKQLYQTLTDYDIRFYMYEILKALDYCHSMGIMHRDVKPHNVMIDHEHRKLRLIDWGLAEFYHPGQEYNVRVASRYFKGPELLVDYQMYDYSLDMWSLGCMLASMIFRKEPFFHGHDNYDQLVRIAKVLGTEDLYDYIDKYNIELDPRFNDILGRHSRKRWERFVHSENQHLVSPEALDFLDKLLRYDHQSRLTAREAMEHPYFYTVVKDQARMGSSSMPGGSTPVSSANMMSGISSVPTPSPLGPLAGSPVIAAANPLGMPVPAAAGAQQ

[7] = molecular target: T2, Serine/threonine-protein kinase 17B (Homo sapiens) (UniProt O94768); assay: Inhibition of full length recombinant human DRAK2 using KKRPQRRYSNVF as substrate at 1 uM incubated for 120 mins in presence of [gamma-33P-ATP] by radiometric scintillation assay relative to control; method in brief: as §2
T2 sequence (whole entry): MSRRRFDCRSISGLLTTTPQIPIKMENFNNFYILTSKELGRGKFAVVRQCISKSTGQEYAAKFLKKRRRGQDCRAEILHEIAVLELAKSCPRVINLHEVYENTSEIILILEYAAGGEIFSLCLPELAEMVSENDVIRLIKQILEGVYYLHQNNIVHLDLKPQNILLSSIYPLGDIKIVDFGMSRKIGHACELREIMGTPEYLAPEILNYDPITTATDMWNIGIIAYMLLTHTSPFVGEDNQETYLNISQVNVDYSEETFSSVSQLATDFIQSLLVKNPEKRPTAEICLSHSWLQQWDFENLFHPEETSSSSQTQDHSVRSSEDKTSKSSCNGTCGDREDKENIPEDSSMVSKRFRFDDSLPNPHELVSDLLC

Activin receptor type-1 = Activin receptor type-1 (Homo sapiens, UniProt Q04771); assay: Inhibition of human ALK2 (147 to end residues) using casein as substrate incubated for 40 mins in presence of [gamma-33ATP] by scintillation counting based radiometry assay; method in brief: as §3
Activin receptor type-1, sequence (Q04771 whole entry): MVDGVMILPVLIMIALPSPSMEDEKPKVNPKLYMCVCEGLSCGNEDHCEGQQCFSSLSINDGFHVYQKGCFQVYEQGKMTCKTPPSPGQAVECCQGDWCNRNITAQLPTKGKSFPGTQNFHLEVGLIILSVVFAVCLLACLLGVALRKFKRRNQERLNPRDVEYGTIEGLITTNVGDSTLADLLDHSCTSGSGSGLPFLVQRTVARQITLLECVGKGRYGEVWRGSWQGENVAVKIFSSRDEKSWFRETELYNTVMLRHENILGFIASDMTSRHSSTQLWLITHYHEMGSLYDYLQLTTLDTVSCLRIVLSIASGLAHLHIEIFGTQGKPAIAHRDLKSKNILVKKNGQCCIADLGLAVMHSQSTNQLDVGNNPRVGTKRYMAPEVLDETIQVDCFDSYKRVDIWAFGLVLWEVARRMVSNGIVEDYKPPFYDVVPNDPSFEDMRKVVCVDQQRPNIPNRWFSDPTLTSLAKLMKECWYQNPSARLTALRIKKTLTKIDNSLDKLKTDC

[8] = molecular target: Bone morphogenetic protein receptor type-1B (Homo sapiens, UniProt O00238); assay: Inhibition of recombinant human BMPR1B (148 to end residues) using casein as substrate incubated for 40 mins in presence of [gamma-33P-ATP] by radiometric scintillation assay; method in brief: as §3
Bone morphogenetic protein receptor type-1B, sequence (O00238 whole entry): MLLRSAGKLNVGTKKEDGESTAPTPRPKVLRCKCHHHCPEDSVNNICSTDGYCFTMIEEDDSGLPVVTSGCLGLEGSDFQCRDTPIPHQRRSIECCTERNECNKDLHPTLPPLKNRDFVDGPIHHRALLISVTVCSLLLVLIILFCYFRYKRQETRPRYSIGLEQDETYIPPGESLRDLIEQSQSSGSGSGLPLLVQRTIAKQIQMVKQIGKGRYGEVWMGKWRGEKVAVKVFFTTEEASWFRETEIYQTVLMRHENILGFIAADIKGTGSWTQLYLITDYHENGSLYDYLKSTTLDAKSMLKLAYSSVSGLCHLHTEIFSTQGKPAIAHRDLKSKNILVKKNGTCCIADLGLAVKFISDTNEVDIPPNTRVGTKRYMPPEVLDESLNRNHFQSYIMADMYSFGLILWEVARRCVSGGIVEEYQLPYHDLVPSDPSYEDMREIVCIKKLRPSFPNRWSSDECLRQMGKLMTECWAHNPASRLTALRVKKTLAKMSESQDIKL

[9] = molecular target: MAP kinase-interacting serine/threonine-protein kinase 2 (Homo sapiens, UniProt Q9HBH9); assay: Inhibition of full length recombinant human MKNK2 using myelin basic protein as substrate incubated for 40 mins in presence of [gamma-33P-ATP] by radiometric scintillation assay; method in brief: as §1
MAP kinase-interacting serine/threonine-protein kinase 2, sequence (Q9HBH9 whole entry): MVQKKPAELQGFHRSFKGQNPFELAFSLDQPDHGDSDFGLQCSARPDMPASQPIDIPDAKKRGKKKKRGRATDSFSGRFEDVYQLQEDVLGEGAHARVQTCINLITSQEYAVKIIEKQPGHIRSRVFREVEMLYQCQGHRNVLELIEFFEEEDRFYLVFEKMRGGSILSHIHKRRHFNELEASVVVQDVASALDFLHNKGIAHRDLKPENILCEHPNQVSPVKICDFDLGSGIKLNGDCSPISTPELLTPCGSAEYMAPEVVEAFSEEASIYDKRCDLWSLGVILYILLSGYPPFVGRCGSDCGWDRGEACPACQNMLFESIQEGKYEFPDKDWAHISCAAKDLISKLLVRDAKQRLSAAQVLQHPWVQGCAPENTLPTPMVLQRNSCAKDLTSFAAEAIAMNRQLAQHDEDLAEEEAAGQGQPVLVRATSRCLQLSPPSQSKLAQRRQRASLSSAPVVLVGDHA

Row | Structure (SMILES) | IC50 [1] | IC50 [2] | IC50 [3] | % control [4] | IC50 [5] | IC50 [6] | % control [7] | IC50 (Activin receptor type-1) | IC50 [8] | IC50 [9]
1 | NS(=O)(=O)c1ccc(CNc2nc(Nc3cccc(CN4CCOCC4)c3)ncc2C2CC2)cc1 | 0.187 µM | 0.153 µM | > 10 µM | 87% |  |  |  |  |  | 
2 | NS(=O)(=O)c1ccc(CNc2nc(Nc3cccc(CN4CCOCC4)c3)ncc2Br)cc1 | 0.066 µM | 0.158 µM | > 10 µM | 3% | > 10 µM | > 10 µM |  |  |  | 
3 | c1cc(CN2CCOCC2)cc(Nc2nccc(NCCc3cnc[nH]3)n2)c1 |  |  | > 10 µM | 81% |  |  | 65% | 0.537 µM | 9.03 µM | 
4 | NS(=O)(=O)c1ccc(CNc2nc(Nc3cccc(NC(=O)N4CCCC4)c3)ncc2Br)cc1 | 0.192 µM | 0.283 µM | > 10 µM | 12% |  |  |  |  |  | 1.01 µM
